Bioassay records as filed in PubChem.
This excerpt belongs to a sample that is enriched for hits.
XBP1 UPR activ: activators of adaptive arm of unfolded protein response (XBP1); CHO-XBP1 luciferase reporter, IRE1-XBP1 UPR activation, luminescence; percent of tunicamycin response, DMSO as zero; activation, % at 20 µM; actives 0.33% (n = 330,000); AID 463104;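 active means versus positive control, 20 µM dose yields 30% or more activation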;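 further: 100% = tunicamycin at 10 µg/mL and 0% = DMSO only wells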
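Material: CHO cell line with stable XBP1 luciferase reporter; schedule: 16-18 h cell attachment at 37 °C, then 6 h compound exposure; signal: glow luminescence from Steady-Glo reagent; medium: serum-containing F12 medium, 10% FBS; benchmarks: tunicamycin 10 µg/mL and vehicle-only wells; read-out: percent activation relative to tunicamycin reference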
UCH37 DUB inh: inhibitors of human deubiquitinating enzyme UCH37. Q9Y5K5. purified proteasome/UCH37, Ub-AMC cleavage fluorescence. inhibition, % (no concentration beside the values). actives 0.33% (n = 330,000). AID 588478;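 active means mean inhibition over replicate wells above about 20%, limit read from the data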;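 further: 0% = compound-free wells with enzyme and 100% = wells lacking proteasome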
Target sequence (Q9Y5K5 whole entry, looked up): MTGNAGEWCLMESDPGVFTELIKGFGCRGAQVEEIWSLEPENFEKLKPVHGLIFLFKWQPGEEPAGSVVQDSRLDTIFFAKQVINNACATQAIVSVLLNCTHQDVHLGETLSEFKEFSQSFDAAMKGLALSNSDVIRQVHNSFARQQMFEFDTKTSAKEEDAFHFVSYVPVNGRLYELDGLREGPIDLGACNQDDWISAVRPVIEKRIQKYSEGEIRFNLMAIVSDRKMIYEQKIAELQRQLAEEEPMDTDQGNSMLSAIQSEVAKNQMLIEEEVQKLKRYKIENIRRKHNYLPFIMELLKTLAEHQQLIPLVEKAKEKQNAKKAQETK
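Test system – human UCH37 enzyme supplied as purified proteasome complex · Incubation – 30 min preincubation with enzyme, 25 min cleavage at room temperature · Detection – AMC fluorescence from Ub-AMC cleavage, excitation 355 nm, emission 460 nm · Benchmarks – no-proteasome wells (full inhibition) and compound-free wells (no inhibition)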
CTSL1 counter: cathepsin L1 inhibition, PFM18AAP counter-screen | inhibition, % at 5.96 µM | actives 0.49% (n = 300,000) | recombinant F. hepatica cathepsin L1, Z-Leu-Arg-MCA fluorescence | AID 1906;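 active means inhibition above the mean of all tested compounds plus 3 SD, set per screening campaign, cut at about 17% in these data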;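 further: 0% = plate median of test compound wells and 100% = 1 µM Z-Phe-Ala-diazomethylketone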
CHOP UPR activ: apoptotic UPR (CHOP) activation. CHO-CHOP luciferase reporter, luminescence; percent of tunicamycin response over DMSO baseline. activation, % at 10 µM. actives 0.34% (n = 330,000). AID 449763;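 active means at 10 µM dose, activation of 40% or more, normalized to positive control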;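 further: 100% = tunicamycin at 10 µg/mL and 0% = DMSO alone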
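System: CHO CHOP reporter cells. Amount: 500 cells per well. Buffer or medium: F12 medium, 10% FBS. Compound dosing: one dose, 10 µM in 0.5% DMSO. Incubation: 6 h compound exposure at 37 °C after overnight seeding. Technique: Steady-Glo luciferase luminescence. Benchmarks: tunicamycin and DMSO controls.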
CHOP inh: blocks CHOP induction under ER stress | CHO-K1 CHOP-promoter luciferase, tunicamycin-induced, 15-18 h | inhibition, % at 10 µM | actives 3.8% (n = 220,000) | AID 2732;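 active means compounds that reduced the stress-induced luciferase reporter signal by more than about 70% of percent inhibition, limit read from the data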;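 further: 0% = tunicamycin plus vehicle and 100% = wells without tunicamycin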
* hit, by the source's call; i = inactive; x = no result shown.

SMILES	XBP1 UPR activ	UCH37 DUB inh	CTSL1 counter	CHOP UPR activ	CHOP inh
CC(C)Oc1ccc(C(=O)Nc2ccc(N3CCCCC3)cc2)cc1	-2	-5	-2	5	71*
CN(C)/C=C(\C#N)C(=O)NN=Cc1ccc(F)cc1	x	8	x	x	x
COc1ccc(Cl)cc1N(CC(=O)NN=Cc1ccc(OCC(N)=O)cc1)S(C)(=O)=O	x	4	x	x	x
COc1cc(C=NNC(=O)c2ccc(O)cc2)ccc1OCC(=O)N1CC(C)OC(C)C1 (stereo not drawn)	x	5	x	x	x
Cc1cc(NC(=O)Cn2nnc3sc4c(c3c2=O)CCC(C(C)(C)C)C4)no1 (stereo not drawn)	2	-6	-3	2	81*
O=C(Sc1cccc2cccnc12)c1ccccc1Br	0	x	3	62*	x
CN(C)c1ccc(C=NNC(=O)C[n+]2ccccc2)cc1	x	15	x	x	x
CC(=NNC(=O)CN1CCN(S(=O)(=O)c2ccc(C)cc2)CC1)c1ccco1	x	1	x	x	x
CCc1ccc(/C=C2\SC(=S)N(CCCC(=O)Nc3nccs3)C2=O)cc1	-4	5	-4	1	78*
Cc1cc(C(F)(F)F)n(-c2nc(C(=O)NN=Cc3ccc(F)cc3)cs2)n1	x	5	x	x	x
CC(=O)N1N=C(c2ccc(C)cc2)OC1c1ccc(C)cc1 (stereo not drawn)	-1	5	-2	8	75*
Cc1ccc(NC(=S)C2=C(O)c3sccc3N(C)S2(=O)=O)cc1	-2	24*	7	-1	34
CC1=C(OC(=O)c2ccccc2)C(C)(C)C(c2ccc(Br)cc2)OC1=O (stereo not drawn)	-4	4	1	0	91*
Cc1ccccc1C(=O)NC(=S)Nc1ccc(S(=O)(=O)N(C)c2ccccc2)cc1	-4	2	0	0	77*
O=C(NN=Cc1cc2c(cc1Cl)OCO2)c1ccc2c(c1)OCCO2	x	5	x	x	x
Cc1ccc(NC2CCCCC2NS(=O)(=O)c2ccc(Cl)cc2)cc1 (stereo not drawn)	-3	4	2	-1	91*
Cc1ccc(S(=O)(=O)N=CN(C)C)cc1	x	0	x	x	x
COC(=O)c1cc2occc2n1Cc1c(F)cccc1Cl	x	x	x	x	46
Cc1cccn2c(=O)c3cc(C(=O)NCCc4ccccc4)c(=N)n(Cc4ccco4)c3nc12	0	-41	8	6	x
Cc1cc(C(F)(F)F)c(C#N)c(N2CCOCC2)n1	0	-12	3	1	22
CCCC1Cc2c(sc3nc(SC)nc(N)c23)CO1 (stereo not drawn)	-1	3	-2	2	74*
COCCn1c(SCCCc2ccccc2)nc2c1c(=O)[nH]c(=O)n2C	1	3	4	-1	-5
O=C(CCc1ccc(O)cc1)NNC(=S)NCCc1ccccc1	1	2	-2	1	9
Cc1cc(CC(C)C)n(-c2nc3ccccc3c(=O)n2OCC(=O)N(C)C)n1	0	2	0	10	-7
O=C1c2ccccc2C(=O)C1c1ccc2ccccc2n1	-4	4	1	-8	92*
SMILES	XBP1 UPR activ	UCH37 DUB inh	CTSL1 counter	CHOP UPR activ	CHOP inh
O=C1CN(c2nc(-c3ccccc3)c3cc(Cl)ccc3n2)c2ccccc2N1	22	x	-5	36	74*
CCC(=O)Nc1cc(ON=C(C)C)cc([N+](=O)[O-])c1	x	5	-2	x	10
O=C(NNC(=O)c1csc(-c2cnccc2C(F)(F)F)n1)c1ccc(C(F)(F)F)cc1	0	3	23*	-1	8
Cc1cc(C)nc(NN=C/C=C/c2ccccc2)n1	x	10	x	x	x
C=CCn1c(SCc2nc3cc(C(=O)OC)ccc3c(=O)[nH]2)nc2sc(CC)cc2c1=O	4	-4	-1	0	72*
COCc1cc(C)nc(NN=Cc2ccc(Cl)c(Cl)c2)c1C#N	x	2	x	x	x
CON=CC(=NNc1ccccc1)C(=O)c1ccccc1	x	3	x	x	x
C=CCc1ccccc1OCC(O)CNC (stereo not drawn)	0	1	2	1	57
O=S(=O)(NCCNC/C=C/c1ccc(Br)cc1)c1cccc2cnccc12	x	x	x	x	95*
Cc1nc(N2CCCCC2)c2c(C)c(C(=O)Nc3cccc(C(F)(F)F)c3)sc2n1	-3	-30	2	-2	35
Cc1cc(O)c(C)c(O)c1C=NNC(=O)c1cccnc1	x	7	x	x	x
CCOc1cc(-c2nc(-c3ccccc3OC)no2)cc(OCC)c1OCC	1	5	0	-1	76*
CCN1CCN(CCCNC(=O)c2ccc3c(c2)N(Cc2ccccc2)CCS3)CC1	-2	i	42*	1	x
CC(=NNC(=O)c1csc(C)c1C)c1ccc(Cl)s1	x	2	x	x	x
